Measurements gathered from unrelated publications.
Protocols differ between the studies behind these lines.
Target: Interleukin-1 receptor-associated kinase 1 (IRAK1, Homo sapiens, UniProt P51617)

SMILES	assay	setting	endpoint	value
Cc1ccc(Nc2nccc(N(C)c3ccc4c(C)n(C)nc4c3)n2)cc1S(N)(=O)=O	enzyme activity, inhibitor	10 µM	inhibition	25%
Cc1sc(C(=O)NC2COC2)cc1-n1cc(NC(=O)Nc2c(F)cccc2Cl)cn1	enzyme activity, inhibitor	10 µM	remaining activity	79.9%
CCCS(=O)(=O)Nc1ccc(F)c(C(=O)c2c[nH]c3ncc(-c4ccc(Cl)cc4)cc23)c1F	enzyme activity, inhibitor	1 µM	inhibition	< 10%
CNC(=O)c1cc(Oc2ccc(NC(=O)Nc3ccc(Cl)c(C(F)(F)F)c3)cc2)ccn1	enzyme activity, inhibitor	10 µM	inhibition	60%
CCCCNc1ncc2c(-c3ccc(F)cc3)nn(C[C@H]3CC[C@H](N)CC3)c2n1	target engagement in cells, inhibitor, chemoproteomics	20 mM	inhibition	51.5%
CCOC(=O)c1cc2cc(-c3cc(C(=O)NCc4ccc(C(=O)O)cc4)nn3C)ccc2[nH]1	cell-free assay, competition with immobilised ligand	0.1 µM	remaining binding	85%
O=C1Nc2ccc(Cl)cc2C1=Cc1cc(Cl)c(O)c(Cl)c1	cell-free assay	0.5 µM	remaining signal	95.4%
COc1cc(/C=C/C(=O)CC(=O)/C=C/c2ccc(O)c(OC)c2)ccc1O	enzyme activity, inhibitor	1 µM	activity vs control	97%
CS(=O)(=O)c1cc(C2(NC(=O)c3cncc4c3cnn4-c3ccc(F)cc3)CC2)ccn1	cell-free assay, competition with immobilised ligand	1 µM	remaining binding	87%
Cc1ccc(NC(=O)c2ccc(C)c(C(F)(F)F)c2)cc1C#Cc1nn(C2CCC(O)CC2)c2ncnc(N)c12 (centres unmarked)	cell-free assay	10 µM	remaining signal	30%
C=CC(=O)Nc1cc(Nc2nccc(Nc3cc(Cl)c(F)cc3C(C)(C)O)n2)c(OC)cc1N1CC[C@@H](N(C)C)C1	enzyme activity, inhibitor	1 µM	inhibition	11%
Nc1ncnc2occ(-c3ccc(NC(=O)Nc4cc(C(F)(F)F)ccc4F)cc3)c12	cell-free assay, inhibitor	20 µM	remaining signal	0.85%
FC(F)(F)Oc1cccc(-c2cnc3ccc(-c4ccncc4)nn23)c1	enzyme activity, inhibitor, radiometric	1 µM	activity vs control	52%
CN(C)C1CCN(CC#Cc2nn(C3CCCC3)c3nc(NCc4ccccc4)ncc23)C1 (centres unmarked)	enzyme activity, inhibitor, FRET	0.1 µM	inhibition	6%
CC(C)(C)c1nc(-c2cccc(NS(=O)(=O)c3c(F)cccc3F)c2F)c(-c2ccnc(N)n2)s1	enzyme activity, inhibitor, radiometric	1 µM	remaining activity	84%
CCN(CC)c1ccc(C2=NNC(=O)CC2C)cc1[N+](=O)[O-] (centres unmarked)	enzyme activity, inhibitor	10 µM	remaining activity	89%
CCN(CC)CCNC(=O)c1c(C)[nH]c(/C=C2\C(=O)Nc3ccc(F)cc32)c1C	enzyme activity, inhibitor	10 µM	inhibition	86%
COc1ccc2c(c1)O[C@H](c1ccc(OC)c(OC)c1)C[C@@H]2NC(=O)C1(c2ccc3c(c2)OC(F)(F)O3)CC1	cell-free assay, competition with immobilised ligand	1 µM	remaining binding	93%
COc1cc(-c2cc(-c3ccc(N4CCNCC4)cc3)cnc2C)cc(OC)c1OC	enzyme activity, inhibitor	1 µM	inhibition	1%
CNC(=O)Nc1ccc2c(c1)[C@@]1(CC2)OC(=O)N(CC(=O)N(Cc2ccc(F)cc2)[C@@H](C)C(F)(F)F)C1=O	cell-free assay, competition with immobilised ligand	1 µM	remaining binding	88%
Cc1cnc(NC2CCOCC2)nc1-n1cnc(C(=O)NC(CN)c2cc(F)cc(Cl)c2)c1 (centres unmarked)	enzyme activity, inhibitor, radiometric	1 µM	remaining activity	101%
O=C(Nc1ccc(Oc2ccc(F)cc2)cc1)N1CCc2ncccc2[C@H]1c1ccc(F)cc1	cell-free assay, competition with immobilised ligand	1 µM	remaining binding	88%
N#CCCc1ccc2c(c1)-c1[nH]c3ccc([N+](=O)[O-])cc3c1CC(=O)N2	cell-free assay	0.5 µM	remaining signal	74.9%
CN(C)CC#Cc1ccc(OCCCc2sc(N3CCc4cccc(C(=O)Nc5nc6ccccc6s5)c4C3)nc2C(=O)O)c(F)c1	cell-free assay, competition with immobilised ligand	1 µM	remaining binding	100%
COc1cc(Nc2cnc(C#N)c(O[C@H](C)CN(C)C)n2)ncc1-c1cnn(C)c1	enzyme activity, inhibitor, radiometric	10 µM	remaining activity	9%
CCCOc1ccc([C@@H]2[C@@H](C(=O)O)[C@H](c3ccc4c(c3)OCO4)CN2CC(=O)Nc2c(CC)cccc2CC)cc1	cell-free assay, competition with immobilised ligand	1 µM	remaining binding	96%
COc1ccc(COc2ccc(Cc3cnc(N)nc3N)cc2OC)cc1	cell-free assay	0.5 µM	remaining signal	123%
CN1CC(Oc2cnc(C#N)cc2-c2ccn3nc(NC(=O)C4CC4)cc3c2)C1	enzyme activity, inhibitor	1 µM	inhibition	38%
COCCOc1nc(-c2ccc(Cl)nc2)nc2c1CN(C(=O)c1ncn3ccccc13)CC2	cell-free assay, competition with immobilised ligand	0.1 µM	remaining binding	100%
